Results from different studies.
Lines come from different studies, so protocols differ.
Target: Focal adhesion kinase 1 (PTK2, Homo sapiens, UniProt Q05397)

SMILES	assay	setting	remaining binding
C[C@@H](c1ccc(-n2cnc3c(N)ncnc32)cc1)N1CCc2nn(C)c(Cc3ccccc3)c2C1=O	binding, competition with immobilised ligand	0.1 µM	87%
N[C@H]1CCN(c2nccc(-c3cnn4ncccc34)n2)C1	binding	1 µM	100%
N#Cc1ccccc1CSc1nnc2c(n1)[nH]c1ccccc12	binding, competition with immobilised ligand	10 µM	98%
Nc1ncc2c(n1)-c1c([nH]c3ccc(C#CC4CC4)cc13)CCCC2	binding, competition with immobilised ligand	1 µM	91%
C[C@@H]1CCN(c2nccc(-c3cnn4ncccc34)n2)C1	binding	1 µM	100%
O=C(NCC1CCOCC1)c1n[nH]cc1NC(=O)c1c(F)cccc1F	binding, competition with immobilised ligand	1 µM	100%
CCOCCn1cc(C(=O)Nc2ccc(-n3nc(-c4cccnc4)cc3C(F)(F)F)cn2)ccc1=O	cell-free assay, competition with immobilised ligand	1 µM	100%
O=C(c1ccc(Nc2nccc(-c3cc4ccccc4s3)n2)cc1)N1CCC(N2CCCC2)CC1	binding, competition with immobilised ligand	1 µM	81%
CNC(=O)[C@@H]1CC[C@@H](n2c(-c3ccc4cnccc4c3)nc3ccc(C(=O)NCc4cccc(C(N)=O)c4)cc32)C1	binding, competition with immobilised ligand	1 µM	92%
O=C(c1ccc(Nc2ncc(Cl)c(-c3ccc(Cl)s3)n2)cc1)N1CCC(N2CCCC2)CC1	binding, competition with immobilised ligand	1 µM	41%
O=C(NS(=O)(=O)c1ccc(NCC2CCOCC2)c([N+](=O)[O-])c1)c1ccc(N2CCN(Cc3ccc(C(F)(F)F)cc3-c3ccc(Cl)cc3)CC2)cc1Oc1cnc2[nH]ccc2c1	cell-free assay, competition with immobilised ligand	1 µM	100%
C[C@@H]1CN(c2ccc3ncc(-c4ccc5[nH]nc(C6CC6)c5c4)n3n2)C[C@H](C)O1	binding, competition with immobilised ligand	50 nM	98%
COc1cnc(Nc2cccc(S(N)(=O)=O)c2)nc1N1CCN(c2ccccc2)C(=O)C1	binding, competition with immobilised ligand	1 µM	99%
Cc1cnc(Nc2ccc(C(=O)N3CCC(N4CCCC4)CC3)cc2)nc1-c1cc2ccccc2s1	binding, competition with immobilised ligand	1 µM	100%
O=C(NCc1ncc(C(F)(F)F)cc1Cl)c1ccc2c(c1)C1(CCS(=O)(=O)CC1)[C@@H](C1CC1)N2S(=O)(=O)c1ccc(F)cc1	cell-free assay, competition with immobilised ligand	1 µM	95%
CN(CCCC(F)(F)F)c1nccc(-c2cnn3ncccc23)n1	binding	1 µM	100%
COc1cc(-c2cn(C3CCc4ccccc4N(CC(F)(F)F)C3=O)nn2)ccc1-n1ccc(C)n1 (stereo not shown)	cell-free assay, competition with immobilised ligand	1 µM	100%
CC(C)(C)c1ccc(-c2nc(CBr)nn2-c2cccc(O)c2)cc1	cell-free assay, competition with immobilised ligand	10 µM	88%
O=C1CCc2cc(Nc3cc(OC4CCOCC4)c([N+](=O)[O-])cc3Cl)ccc2N1	cell-free assay, competition with immobilised ligand	1 µM	100%
CCN1CCN(Cc2ccc(C(=O)Nc3ccc(C)c(Oc4ccc5c(c4)CC(=O)N5)c3)cc2C(F)(F)F)CC1	binding, competition with immobilised ligand	1 µM	77%
O=C(O)c1cc(-c2ccc(C3CCNCC3)cc2)c2ccc(-c3ccc(C(F)(F)F)cc3)cc2c1	cell-free assay, competition with immobilised ligand	1 µM	100%
CC1CCCN1c1nccc(-c2cnn3ncccc23)n1 (stereo not shown)	binding	1 µM	100%
